From ChEMBL document CHEMBL1133353, “Structural analogues of some highly active non-competitive AMPA antagonists” (Bioorg Med Chem Lett, 2000)

Tests used:
Mus musculus [1] = test: Anticonvulsant activity of compound, administered perorally in mice was evaluated using maximal electroshock seizure model; assay type: functional; conditions: po
Outline: (§1)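 Mice were dosed orally 60 min before maximal electroshock, using 10 mice per dose at 3–4 doses. ED50 was calculated by the Litchfield–Wilcoxon method.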

Mus musculus [2] = test: No behavioral change was observed after the intraperitoneal administration of compound in mice; assay type: functional
Mus musculus [3] = test: Muscle relaxant activity of compound, administered intraperitoneally in mice was evaluated using inclined screen test; assay type: functional; conditions: ip
Outline: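 Inclined screen test for muscle relaxation in mice, with compound given ip 30 min before testing; 10 mice per dose at 3–4 doses. ED50 was derived by the Litchfield–Wilcoxon method.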

Gallus gallus [4] = species: Gallus gallus; test: Compound was examined in vitro for inhibition of AMPA (5 uM) evoked spreading depression in isolated retina prepared from young chicken; assay type: functional
Outline: (§2)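 Each compound was first screened at 20 µM in 6 retina preparations. Below 40% inhibition was recorded as IC50 >20 µM, and 40–60% as ~20 µM. Above 60%, IC50 was determined from 3–5 concentrations with 6 retinas per concentration.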

Mus musculus [5] = test: No behavioral change was observed after the peroral administration of compound in mice; assay type: functional
Mus musculus [6] = test: Increase of spontaneous motor activity, ataxy, stereotypia, licking, muscle rigidity was observed after the intraperitoneal administration of compound in mice; assay type: functional
Mus musculus [7] = test: Anticonvulsant activity of compound, administered perorally in mice was evaluated using maximal electroshock seizure model; values ranges from (40.5-54.7); assay type: functional; conditions: po; outline: as §1
Mus musculus [8] = test: Increase of spontaneous motor activity, ataxy, stereotypia, licking, muscle rigidity was observed after the peroral administration of compound in mice; assay type: functional
Mus musculus [9] = test: Loss of righting reflex was observed after the intraperitoneal administration of compound in mice; assay type: functional
Rattus norvegicus [10] = species: Rattus norvegicus; test: (§3) Compound was tested for inhibition of whole cell current induced […]; assay type: functional
Outline: (§4)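 Patch-clamp whole-cell currents evoked by 5 µM AMPA; inhibition reported as IC50 or as percent inhibition at 5 µM compound.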

Gallus gallus [11] = species: Gallus gallus; test: Compound was examined in vitro for inhibition of kainate (5 uM) evoked spreading depression in isolated retina prepared from young chicken; assay type: functional; outline: as §2
Mus musculus [12] = test: Anticonvulsant activity of compound, administered perorally in mice was evaluated using maximal metrazole seizure model; assay type: functional; conditions: po
Outline: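 Oral dosing in mice 60 min before 130 mg/kg metrazole ip, with lethality as the endpoint; 10 mice per dose at 3–4 doses. ED50 was obtained by the Litchfield–Wilcoxon method.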

Mus musculus [13] = test: Loss of righting reflex was observed after the peroral administration of compound in mice; assay type: functional
Mus musculus [14] = test: Decrease of spontaneous motor activity, ataxy, mild muscle relaxation was observed after the peroral administration of compound in mice; assay type: functional
Mus musculus [15] = test: Decrease of spontaneous motor activity, ataxy, mild muscle relaxation was observed after the intraperitoneal administration of compound in mice; assay type: functional
Mus musculus [16] = test: Adynamia was observed after the peroral administration of compound in mice; assay type: functional
Mus musculus [17] = test: Adynamia was observed after the intraperitoneal administration of compound in mice; assay type: functional
Rattus norvegicus [18] = species: Rattus norvegicus; test: as §3; assay type: functional, cell-based; outline: as §4

SMILES	ED50 (Mus musculus [1]) [mg/kg]	ED50 (Mus musculus [3]) [mg/kg]	IC50 (Gallus gallus [4]) [µM]	Dose (Mus musculus [9]) [mg/kg]	IC50 (Gallus gallus [11]) [µM]	ED50 (Mus musculus [12]) [mg/kg]	Dose (Mus musculus [13]) [mg/kg]	further results
CCCCC(=O)N1CC(C)c2cc3c(cc2C(c2ccc(N)cc2)=N1)OCO3 (stereo not drawn)	> 100	> 200	> 20	–	–	–	–	Dose (Mus musculus [2]): 100 mg/kg; Dose (Mus musculus [5]): 200 mg/kg
CC1CNN=C(c2ccc(N)cc2)c2cc3c(cc21)OCO3 (stereo not drawn)	–	100	–	–	–	–	–	Dose (Mus musculus [6]): 100 mg/kg; ED50 (Mus musculus [7]): 47.1 mg/kg; Dose (Mus musculus [8]): 200 mg/kg
CNC(=O)N1CC(C)c2cc3c(cc2C(c2ccc(N)cc2)=N1)OCO3 (stereo not drawn)	48.8	55.9	15.6	100	20	67.6	200	Inhibition (Rattus norvegicus [10]): 52.7%
CC1CN(C(=O)C2CC2)N=C(c2ccc(N)cc2)c2cc3c(cc21)OCO3 (stereo not drawn)	> 100	> 200	> 20	–	–	–	–	Dose (Mus musculus [2]): 100 mg/kg; Dose (Mus musculus [5]): 200 mg/kg
CC1CN(c2ccccn2)N=C(c2ccc(N)cc2)c2cc3c(cc21)OCO3 (stereo not drawn)	> 100	> 200	> 20	–	–	–	–	Dose (Mus musculus [14]): 200 mg/kg; Dose (Mus musculus [15]): 100 mg/kg
CC(=O)N1CC(C)c2cc3c(cc2C(c2ccc(N)cc2)=N1)OCO3 (stereo not drawn)	69.3	95.3	20	–	3.4	135	–	Inhibition (Rattus norvegicus [10]): 54%; Dose (Mus musculus [16]): 200 mg/kg; Dose (Mus musculus [17]): 100 mg/kg
CC1=NN=C(c2ccc(N)cc2)c2cc3c(cc2C1)OCO3 [GYKI-52466]	37.4	–	6.3	100	9.5	120	200	IC50 (Rattus norvegicus [18]): 9.9 µM
CC(=O)N1N=C(c2ccc(N)cc2)c2cc3c(cc2C[C@H]1C)OCO3 [TALAMPANEL]	8.6	–	1.7	100	2.6	–	200	IC50 (Rattus norvegicus [18]): 2.5 µM
